According to ChEMBL document CHEMBL5143748, “Quinolines and Oxazino-quinoline Derivatives as Small Molecule GLI1 Inhibitors Identified by Virtual Screening” (ACS Med Chem Lett, 2022):
Active and inactive are the calls of the source. The rule behind the calls is not given here.

Experiments:
NIH3T3 = assay: Inhibition of hedgehog signalling in SAG-induced mouse NIH3T3 cells assessed as decrease in GLI1 protein expression level at 1 uM for 48 hrs by Western blot analysis; assay type: cell-based
How it was run: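 Murine NIH3T3 cells, endogenous Hh pathway activated with the SMO agonist SAG (100 nM), co-treated with compound (1 μM), DMSO vehicle or GANT61 (5 μM) for 48 h. Endogenous GLI1 detected by Western blot with HSP90 as loading control. Reduction graded qualitatively, e.g. "+" weak, "NA" not affected.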

A-375 = assay: Antiproliferative activity against human A375 cells assessed as reduction in cell viability incubated for 72 hrs by trypan blue or crystal violet staining based assay; assay type: functional; conditions: A-375, 72 h
How it was run: (§1)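 IC50 in micromolar, fitted from triplicate experiments in human melanoma A375 and medulloblastoma DAOY cells.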

Daoy = assay: Antiproliferative activity against human DaOY cells assessed as reduction in cell viability incubated for 72 hrs by trypan blue or crystal violet staining based assay; assay type: functional; how it was run: as §1

Row | Structure (SMILES) | inhibition (NIH3T3) | IC50 (A-375) [nM] | IC50 (Daoy) [nM]
1 | c1ccc2c(c1)CCCC2N1COc2c(ccc3cccnc23)C1 (stereo not given) | Active | 300 | 600
2 | c1cnc2c3c(ccc2c1)CN(C1CCCCCC1)CO3 | Active | 880 | 1200
3 | Fc1cnc2c3c(ccc2c1)CN(CCc1ccccc1)CO3 | Active | 1100 | 1400
4 | Fc1cnc2c3c(ccc2c1)CN(C1CCCCC1)CO3 | Active | 500 | 300
5 | O=C(NC(c1ccc(Cl)cc1Cl)c1ccc2cccnc2c1O)C1CCCC1 (stereo not given) | Active | 320 | 150
6 | CCCC(=O)NC(c1ccccc1)c1cc(Cl)c2cccnc2c1O (stereo not given) |  | 130 | 110
7 | CCCC(=O)NC(c1ccc(C)cc1)c1cc(Cl)c2cccnc2c1O (stereo not given) | Active | 120 | 100
8 | c1cnc2c3c(ccc2c1)CN(C1CCCCCCC1)CO3 | Active | 280 | 290
9 | CCCC(=O)NC(c1ccc(Cl)cc1Cl)c1ccc2cccnc2c1O (stereo not given) | Active | 110 | 190
10 | O=C(NCc1ccc2c(OCc3ccccc3)ccnc2c1O)C1CCCCC1 | Active | 550 | 260
11 | CCCCC(=O)NC(c1ccc(Cl)cc1)c1ccc2cccnc2c1O (stereo not given) | Active | 710 | 330
12 | O=C(NCc1ccc2cccnc2c1O)C1CCCCC1 | Active | 910 | 720
13 | CCCC(=O)NC(c1ccc(Cl)cc1)c1cc(Cl)c2cccnc2c1O (stereo not given) |  | 120 | 100
14 | CCCCC(=O)NC(c1ccc(Cl)cc1Cl)c1ccc2cccnc2c1O (stereo not given) | Active | 1120 | 150
15 | c1ccc(CCN2COc3c(ccc4cccnc34)C2)cc1 | Active | 130 | 190
16 | COc1ccc(C(NC(C)=O)c2cc(Cl)c3cccnc3c2O)cc1OC (stereo not given) | Active | 110 | 210
17 | CCCCC(=O)NC(c1ccc(Cl)c(Cl)c1)c1ccc2cccnc2c1O (stereo not given) | Active | 320 | 100

Row | Structure (SMILES) | inhibition (NIH3T3) | IC50 (A-375) [nM] | IC50 (Daoy) [nM]
18 | CCCC(=O)NC(c1ccc(C(C)C)cc1)c1cc(Cl)c2cccnc2c1O (stereo not given) | Active | 120 | 90
19 | CCCC(=O)NC(c1ccc(OC)c(OC)c1)c1ccc2cccnc2c1O (stereo not given) | Active | 130 | 110
20 | CCCCN1COc2c(ccc3cc(Cl)cnc23)C1 | Active | 490 | 380
21 | CCCC(=O)NC(c1ccc(N(CC)CC)cc1)c1cc(Cl)c2cccnc2c1O (stereo not given) | Active | 130 | 100
22 | Oc1c(C(NCCc2ccccc2)c2ccc(Cl)cc2Cl)ccc2cccnc12 (stereo not given) | Active | 190 | 150
23 | c1cnc2c3c(ccc2c1)CN(CC1CCCCC1)CO3 | Active | 380 | 1000
24 | CCCCC(=O)NC(c1cc(Cl)cc(Cl)c1)c1ccc2cccnc2c1O (stereo not given) | Active | 90 | 140
25 | C1=C(CCN2COc3c(ccc4cccnc34)C2)CCCC1 | Active | 120 | 230
26 | COc1ccc(C(NC(=O)C(C)C)c2cc(Cl)c3cccnc3c2O)cc1OC (stereo not given) | Active | 130 | 100
27 | Oc1c(CNCCc2ccccc2)ccc2cccnc12 | Active | 390 | 330
28 | Clc1cnc2c3c(ccc2c1)CN(CCCN1CCOCC1)CO3 | Active | 150 | 1200
29 | O=C(NC(c1ccc(Cl)cc1Cl)c1ccc2cccnc2c1O)C1CCCCC1 (stereo not given) | Active | 1010 | 240
30 | CCCCOc1ccnc2c(O)c(CNC(=O)C3CCCCC3)ccc12 | Active | 540 | 510
31 | CCCC(=O)NC(c1ccccc1Cl)c1cc(Cl)c2cccnc2c1O (stereo not given) | Active | 100 | 100
32 | c1cnc2c3c(ccc2c1)CN(C1CCCCC1)CO3 | Active | 300 | 500
33 | CC1CCC(N2COc3c(ccc4cccnc34)C2)CC1 (stereo not given) | Active | 420 | 550
34 | COc1ccc(CN2COc3c(ccc4cccnc34)C2)cc1 | Active | 580 | 870
